Tested on: patients with advanced solid tumors
Assay: Toxicity by grade
Assay type: in vivo, human
How it was run: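 Adverse events were tabulated descriptively as maximum grade in three groups: the chemotherapy-only lead-in cycle, the first veliparib-containing cycle, and all cycles. CBC and serum chemistry including liver function tests were drawn weekly during cycles 1–2, then at the start of every cycle. Veliparib was oral, twice daily on days 1–7; carboplatin/paclitaxel were IV every 21 days.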

[1] = first cycle including veliparib with carboplatin and paclitaxel, n=73
[2] = veliparib with carboplatin and paclitaxel

## C[C@]1(c2nc3c(C(N)=O)cccc3[nH]2)CCCN1 [veliparib]
[1]
  Neutrophil count decreased, Grade 4: 23 (31) number of patients (%)
  Non-cardiac chest pain, Any Grade: 1 (1) number of patients (%)
  Non-cardiac chest pain, Grade 1: 1 (1) number of patients (%)
  Non-cardiac chest pain, Grade 2: 0 number of patients (%)
  Non-cardiac chest pain, Grade 3: 0 number of patients (%)
  Non-cardiac chest pain, Grade 4: 0 number of patients (%)
  Paresthesia, Any Grade: 1 (1) number of patients (%)
  Paresthesia, Grade 1: 1 (1) number of patients (%)
  Paresthesia, Grade 2: 0 number of patients (%)
  Paresthesia, Grade 3: 0 number of patients (%)
  Paresthesia, Grade 4: 0 number of patients (%)
  Peripheral sensory neuropathy, Any Grade: 7 (10) number of patients (%)
  Peripheral sensory neuropathy, Grade 1: 7 (10) number of patients (%)
  Peripheral sensory neuropathy, Grade 2: 0 number of patients (%)
  Peripheral sensory neuropathy, Grade 3: 0 number of patients (%)
  Peripheral sensory neuropathy, Grade 4: 0 number of patients (%)
  Platelet count decreased, Any Grade: 13 (18) number of patients (%)
  Platelet count decreased, Grade 1: 7 (10) number of patients (%)
  Platelet count decreased, Grade 2: 2 (3) number of patients (%)
  Platelet count decreased, Grade 3: 4 (5) number of patients (%)
  Platelet count decreased, Grade 4: 0 number of patients (%)
  Presyncope, Any Grade: 1 (1) number of patients (%)
  Presyncope, Grade 1: 0 number of patients (%)
  Presyncope, Grade 2: 0 number of patients (%)
  Presyncope, Grade 3: 1 (1) number of patients (%)
  Presyncope, Grade 4: 0 number of patients (%)
  Pruritus, Any Grade: 3 (4) number of patients (%)
  Pruritus, Grade 1: 3 (4) number of patients (%)
  Pruritus, Grade 2: 0 number of patients (%)
  Pruritus, Grade 3: 0 number of patients (%)
  Pruritus, Grade 4: 0 number of patients (%)
  Purpura, Any Grade: 1 (1) number of patients (%)
  Purpura, Grade 1: 1 (1) number of patients (%)
  Purpura, Grade 2: 0 number of patients (%)
  Purpura, Grade 3: 0 number of patients (%)
  Purpura, Grade 4: 0 number of patients (%)
  Rash maculopapular, Any Grade: 2 (3) number of patients (%)
  Rash maculopapular, Grade 1: 2 (3) number of patients (%)
  Rash maculopapular, Grade 2: 0 number of patients (%)
  Rash maculopapular, Grade 3: 0 number of patients (%)
  Rash maculopapular, Grade 4: 0 number of patients (%)
  Sepsis, Any Grade: 2 (3) number of patients (%)
  Sepsis, Grade 1: 0 number of patients (%)
  Sepsis, Grade 2: 0 number of patients (%)
  Sepsis, Grade 3: 0 number of patients (%)
  Sepsis, Grade 4: 2 (3) number of patients (%)
  Sinus disorder, Any Grade: 1 (1) number of patients (%)
  Sinus disorder, Grade 1: 1 (1) number of patients (%)
  Sinus disorder, Grade 2: 0 number of patients (%)
  Sinus disorder, Grade 3: 0 number of patients (%)
  Sinus disorder, Grade 4: 0 number of patients (%)
  Tremor, Any Grade: 1 (1) number of patients (%)
  Tremor, Grade 1: 1 (1) number of patients (%)
  Tremor, Grade 2: 0 number of patients (%)
  Tremor, Grade 3: 0 number of patients (%)
  Tremor, Grade 4: 0 number of patients (%)
  Upper respiratory infection, Any Grade: 1 (1) number of patients (%)
  Upper respiratory infection, Grade 1: 0 number of patients (%)
  Upper respiratory infection, Grade 2: 1 (1) number of patients (%)
  Upper respiratory infection, Grade 3: 0 number of patients (%)
  Upper respiratory infection, Grade 4: 0 number of patients (%)
  Vomiting, Any Grade: 9 (12) number of patients (%)
  Vomiting, Grade 1: 7 (10) number of patients (%)
  Vomiting, Grade 2: 2 (3) number of patients (%)
  Vomiting, Grade 3: 0 number of patients (%)
  Vomiting, Grade 4: 0 number of patients (%)
  Weight loss, Any Grade: 2 (3) number of patients (%)
  Weight loss, Grade 1: 2 (3) number of patients (%)
  Weight loss, Grade 2: 0 number of patients (%)
  Weight loss, Grade 3: 0 number of patients (%)
  Weight loss, Grade 4: 0 number of patients (%)
  White blood cell decreased, Any Grade: 40 (55) number of patients (%)
  White blood cell decreased, Grade 1: 6 (8) number of patients (%)
  White blood cell decreased, Grade 2: 14 (19) number of patients (%)
  White blood cell decreased, Grade 3: 17 (23) number of patients (%)
  White blood cell decreased, Grade 4: 3 (4) number of patients (%)
Total across the dose levels
  Febrile neutropenia or grade 3-4 neutropenia lasting more than 7 days: 7 patients
[2]
  neutropenia highest grade 3, DLT assessment period: 19%
  neutropenia highest grade 4, DLT assessment period: 31%
  neutropenia, frequency during the DLT assessment period: 57%

Reference: article PMC7825275 (Cancer chemotherapy and pharmacology, 2019)
